Assay results published in ChEMBL document CHEMBL1811838, “Antimalarial activity of natural and synthetic prodiginines” (J Med Chem, 2011).

What was measured:
Plasmodium falciparum [1] = experiment: Antimalarial activity multidrug-resistant Plasmodium falciparum Dd2 after 72 hrs by SYBR Green I based fluorescence assay; format: functional, organism-based; conditions: Dd2, 72 h
Summary of the method: (§1)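 P. falciparum (D6 pansensitive; Dd2 MDR) cultured under standard conditions and grown 72 h with varying compound concentrations, chloroquine positive control or no drug, each condition in quadruplicate. Growth measured by SYBR Green I fluorescence with minor modifications; IC50 = concentration inhibiting growth by 50%.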

[2] = Toxicity in C57BL/6J mouse splenic lymphocytes after 72 hrs by Alamar blue Assay; format: cell-based; conditions: splenic lymphocyte
Summary of the method: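 Splenic lymphocytes from C57BL/6J mice washed, then stimulated with 1 μg/mL concanavalin A in RPMI/10% FBS with 50 μM β-mercaptoethanol. Seeded at 2 × 10^5 cells/well with serially diluted compound for 72 h at 37 °C, 5% CO2. Resazurin added (final 10 μM) for another 24 h; fluorescence read at ex 560/em 590 nm.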

Plasmodium falciparum [3] = experiment: Antimalarial activity Plasmodium falciparum D6 after 72 hrs by SYBR Green I based fluorescence assay; format: functional, organism-based; conditions: D6, 72 h; summary of the method: as §1
Plasmodium yoelii [4] = experiment: Antimalarial activity Plasmodium yoelii infected in CF-1 mouse assessed as reduction of parasitemia at 25 mg/kg, po qd for 3 days administered 24 hrs after infection measured after 24 hrs last dose relative to control; format: functional; set-up: scale not given: the % may be the effect or the level left
Summary of the method: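 Female outbred CF-1 mice infected iv (tail vein) with 5 × 10^5 P. yoelii Kenya-infected erythrocytes. Groups of five given compound or vehicle alone by gavage in caprylic/capric triglyceride once daily for 3 days starting 24 h post-infection. One day after last dose, Giemsa-stained thin smears scored microscopically for % infected erythrocytes vs untreated controls. Group mean weight day 3 vs day 0. Smear-negative mice followed; parasite-free at 28 days counted cured.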

Mus musculus [5] = experiment: Toxicity in Plasmodium yoelii infected CF-1 mouse assessed as weight loss at 25 mg/kg, po qd for 3 days relative to control; format: organism-based; set-up: dose 25 mg/kg, route oral; conditions: in vivo, 72 h
Summary of the method: (§2)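 Female outbred CF-1 mice were infected i.v. via the tail vein with 5 × 10^5 P. yoelii Kenya-infected erythrocytes, in groups of five. Compound or vehicle alone was given by gavage in caprylic/capric triglyceride once daily for 3 days, starting 24 h post-infection. One day after the last dose, Giemsa-stained thin smears were scored by microscopy for % parasitemia versus untreated controls. Group mean weight was recorded as day 3 versus day 0.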

Mus musculus [6] = experiment: Toxicity in Plasmodium yoelii infected CF-1 mouse assessed as weight loss at 5 mg/kg, po qd for 3 days relative to control; format: organism-based; set-up: dose 5 mg/kg, route oral; conditions: in vivo, 72 h; summary of the method: as §2
Plasmodium yoelii [7] = experiment: Antimalarial activity Plasmodium yoelii infected in CF-1 mouse assessed as reduction of parasitemia at 5 mg/kg, po qd for 3 days administered 24 hrs after infection measured after 24 hrs last dose relative to control; format: functional; set-up: scale not given: the % may be the effect or the level left; summary of the method: as §2

Structure (SMILES)	IC50 (Plasmodium falciparum [1])	IC50 [2]	IC50 (Plasmodium falciparum [3])	Activity (Plasmodium yoelii [4])	Activity (Mus musculus [5])	Activity (Mus musculus [6])	Activity (Plasmodium yoelii [7])
CCc1cc(Cc2ccc(Cl)cc2)c(/C=C2\N=C(c3ccc[nH]3)C=C2OC)[nH]1	0.0062 µM	< 0.125 µM	–	–	–	–	–
COC1=CC(c2cc3ccccc3[nH]2)=N/C1=C\c1[nH]c(C)cc1C [OBATOCLAX]	4.95 µM	< 0.125 µM	4.25 µM	–	–	–	–
CCCCCCc1cc[nH]c1/C=C1\N=C(c2ccc[nH]2)C=C1OC	0.007 µM	< 0.125 µM	0.028 µM	–	–	–	–
COC1=CC(c2ccc[nH]2)=N/C1=C\c1[nH]c(Cc2ccc(Cl)cc2)cc1CCC1CCCCC1	0.0029 µM	1.01 µM	0.0039 µM	–	–	–	–
CCCc1ccc(/C=C2\N=C(c3ccc[nH]3)C=C2OC)[nH]1	–	–	2.3 µM	–	–	–	–
CCCCCCCCc1cc(CCCCCCC)[nH]c1/C=C1\N=C(c2ccc[nH]2)C=C1OC	0.0029 µM	3.91 µM	0.0062 µM	–	–	–	–
CCCCCCCCc1cc(Cc2ccc(Cl)cc2)c(/C=C2\N=C(c3ccc[nH]3)C=C2OC)[nH]1	0.012 µM	1.1 µM	0.016 µM	100%	93.4%	100.2%	72%
CCCCCCCCc1cc(Cc2ccc(F)cc2)c(/C=C2\N=C(c3ccc[nH]3)C=C2OC)[nH]1	0.0012 µM	< 0.125 µM	0.0013 µM	–	–	–	–
COC1=CC(c2ccc[nH]2)=N/C1=C\c1[nH]c(Cc2ccc(Br)cc2)cc1Cc1ccc(Cl)cc1	0.0077 µM	< 0.125 µM	0.0083 µM	–	–	–	–
COC1=CC(c2ccc[nH]2)=N/C1=C\c1[nH]c(Cc2ccc(Cl)cc2Cl)cc1Cc1ccc(Cl)cc1Cl	0.011 µM	< 0.125 µM	0.0126 µM	–	–	–	–
CCCCCCCCCCCC1=N/C(=C\c2[nH]c(-c3cc4ccccc4[nH]3)cc2OC)C=C1	6.15 µM	3.41 µM	4.06 µM	–	–	–	–
CCCCCCCCCCCC1=N/C(=C\c2[nH]c(-c3ccccc3)cc2OC)C=C1	15.8 µM	3.58 µM	10.5 µM	–	–	–	–
CCCCCCCCc1cc(CCC)c(/C=C2\N=C(c3ccc[nH]3)C=C2OC)[nH]1	0.0027 µM	< 0.125 µM	0.0029 µM	100%	92.4%	100.1%	90%
COC1=CC(c2ccc[nH]2)=N/C1=C\c1[nH]c(Cc2ccc(Br)cc2)cc1Cc1ccc(F)cc1	0.0051 µM	< 0.125 µM	0.0057 µM	–	–	–	–
CCCCC1CCCCCCc2cc1c(/C=C1\N=C(c3ccc[nH]3)C=C1OC)[nH]2 (centres undefined) [STREPTORUBIN B]	–	–	0.0078 µM	–	–	–	–
CCCCCCc1ccc(/C=C2\N=C(c3ccc[nH]3)C=C2OC)[nH]1	0.45 µM	< 0.125 µM	0.375 µM	–	–	–	–
COC1=CC(c2cccs2)=N/C1=C\c1[nH]c(C)cc1C	> 25 µM	3.53 µM	> 25 µM	–	–	–	–
CCCCCCCc1cc(CCCCCC)c(/C=C2\N=C(c3ccc[nH]3)C=C2OC)[nH]1	0.0012 µM	< 0.125 µM	0.0021 µM	–	–	–	–
COC1=CC(c2ccc[nH]2)=N/C1=C\c1ccc(CCCCCCCCCCCN)[nH]1	–	–	1.7 µM	–	–	–	–

Structure (SMILES)	IC50 (Plasmodium falciparum [1])	IC50 [2]	IC50 (Plasmodium falciparum [3])	Activity (Plasmodium yoelii [4])	Activity (Mus musculus [5])	Activity (Mus musculus [6])	Activity (Plasmodium yoelii [7])
CCCCc1cc[nH]c1/C=C1\N=C(c2ccc[nH]2)C=C1OC	0.018 µM	< 0.125 µM	0.08 µM	–	–	–	–
COC1=CC(c2ccc[nH]2)=N/C1=C\c1[nH]ccc1Cc1ccc(Br)cc1	0.108 µM	< 0.125 µM	0.09 µM	–	–	–	–
COC1=CC(c2ccc[nH]2)=N/C1=C\c1[nH]c(CCC2CCCCC2)cc1CCC1CCCCC1	0.0035 µM	< 0.125 µM	0.0053 µM	–	–	–	–
CCCCCCCCCCCCCCCCc1cc[nH]c1/C=C1\N=C(c2ccc[nH]2)C=C1OC	> 25 µM	3.63 µM	> 25 µM	–	–	–	–
COC1=CC(c2ccc[nH]2)=N/C1=C\c1[nH]ccc1Cc1ccc(Cl)cc1	0.081 µM	< 0.125 µM	0.065 µM	90%	105%	101.2%	38%
COC1=CC(c2ccc[nH]2)=N/C1=C\c1[nH]ccc1Cc1ccc2ccccc2c1	–	–	0.056 µM	–	–	–	–
CCCCCCc1cc(Cc2ccc(F)cc2)c(/C=C2\N=C(c3ccc[nH]3)C=C2OC)[nH]1	0.0009 µM	1.46 µM	–	–	–	–	–
COC1=CC(c2ccc[nH]2)=N/C1=C\c1[nH]c(Cc2ccc(F)cc2)cc1Cc1ccc(Cl)cc1	0.0061 µM	< 0.125 µM	–	–	–	–	–
COC1=CC(c2ccc[nH]2)=N/C1=C\c1[nH]c(Cc2ccc(F)cc2)cc1Cc1ccc(F)cc1	0.0057 µM	< 0.125 µM	0.0056 µM	–	–	–	–
CCCCCCCc1cc(Cc2ccc(Cl)cc2)c(/C=C2\N=C(c3ccc[nH]3)C=C2OC)[nH]1	0.0022 µM	< 0.125 µM	0.0028 µM	–	–	–	–
COC(=O)CCCc1cc[nH]c1/C=C1\N=C(c2ccc[nH]2)C=C1OC	–	–	4.5 µM	–	–	–	–
CCCCc1ccc(/C=C2\N=C(c3ccc[nH]3)C=C2OC)[nH]1	1.59 µM	< 0.125 µM	1.78 µM	–	–	–	–
CCCCCCCCCCCCCCCCc1ccc(/C=C2\N=C(c3ccc[nH]3)C=C2OC)[nH]1	0.4 µM	< 0.125 µM	0.3 µM	–	–	–	–
CCCCCCCCCCCc1ccc(/C=C2\N=C(c3ccco3)C=C2OC)[nH]1	3.81 µM	0.98 µM	2.92 µM	–	–	–	–
CCCCCCCCCCc1cc[nH]c1/C=C1\N=C(c2ccc[nH]2)C=C1OC	0.01 µM	< 0.125 µM	0.008 µM	–	–	–	–
COC1=CC(c2ccc[nH]2)=N/C1=C\c1[nH]ccc1Cc1ccc(OC)cc1	0.156 µM	< 0.125 µM	0.17 µM	–	–	–	–
CCCCCCc1cc(CCCCCC)c(/C=C2\N=C(c3ccc[nH]3)C=C2OC)[nH]1	0.0011 µM	< 0.125 µM	0.0017 µM	–	–	–	–
COC1=CC(c2ccc[nH]2)=N/C1=C\c1[nH]c(Cc2c(F)cccc2F)cc1Cc1c(F)cccc1F	0.0183 µM	< 0.125 µM	0.0147 µM	–	–	–	–
COC1=CC(c2ccc[nH]2)=N/C1=C\c1[nH]c(C)cc1C	8.13 µM	< 0.125 µM	8.9 µM	–	–	–	–

Structure (SMILES)	IC50 (Plasmodium falciparum [1])	IC50 [2]	IC50 (Plasmodium falciparum [3])	Activity (Plasmodium yoelii [4])	Activity (Mus musculus [5])	Activity (Mus musculus [6])	Activity (Plasmodium yoelii [7])
CCCCCC1=C/C(=C/c2[nH]c(-c3ccc[nH]3)cc2OC)N=C1C [PRODIGIOSIN]	–	–	0.008 µM	–	–	–	–
CCCCCCCCc1ccc(/C=C2\N=C(c3ccc[nH]3)C=C2OC)[nH]1	0.13 µM	< 0.125 µM	0.08 µM	–	–	–	–
COC1=CC(c2ccc[nH]2)=N/C1=C\c1[nH]ccc1Cc1ccccc1	0.086 µM	< 0.125 µM	–	–	–	–	–
COC1=CC(c2ccc[nH]2)=N/C1=C\c1[nH]ccc1CC(C)C	0.23 µM	< 0.125 µM	0.46 µM	–	–	–	–
COC1=CC(c2ccc[nH]2)=N/C1=C\c1[nH]c(Cc2ccc(Br)cc2)cc1Cc1ccc(Br)cc1	0.011 µM	< 0.125 µM	0.014 µM	–	–	–	–
CCN(CC)CCCC(C)Nc1ccnc2cc(Cl)ccc12 (centres undefined) [CHLOROQUINE]	–	16 µM	–	–	–	–	–
CCCCCCc1cc(CCC)c(/C=C2\N=C(c3ccc[nH]3)C=C2OC)[nH]1	0.004 µM	< 0.125 µM	0.0045 µM	–	–	–	–
CCCCCCc1cc(Cc2ccc(Br)cc2)c(/C=C2\N=C(c3ccc[nH]3)C=C2OC)[nH]1	0.0028 µM	< 0.125 µM	–	–	–	–	–
COC1=CC(c2ccc[nH]2)=N/C1=C\c1[nH]c(Cc2ccccc2Cl)cc1Cc1ccccc1Cl	0.0049 µM	< 0.125 µM	0.0036 µM	–	–	–	–
CCCCCCCCc1cc(CCCCCC)[nH]c1/C=C1\N=C(c2ccc[nH]2)C=C1OC	0.002 µM	< 0.125 µM	0.0049 µM	–	–	–	–
COC1=CC(c2ccco2)=N/C1=C\c1[nH]c(C)cc1C	> 25 µM	3.89 µM	> 25 µM	–	–	–	–
CCCCCCCCCCCc1ccc(/C=C2\N=C(c3cccs3)C=C2OC)[nH]1	7.77 µM	2.12 µM	5.94 µM	–	–	–	–
CCCCCCCCc1cc[nH]c1/C=C1\N=C(c2ccc[nH]2)C=C1OC	0.0018 µM	< 0.125 µM	0.0046 µM	–	–	–	–
CCCCCCCCc1cc(Cc2ccc(Br)cc2)c(/C=C2\N=C(c3ccc[nH]3)C=C2OC)[nH]1	0.0029 µM	< 0.125 µM	0.004 µM	–	–	–	–
COC1=CC(c2ccccc2)=N/C1=C\c1[nH]c(C)cc1C	13.6 µM	7.95 µM	19.4 µM	–	–	–	–
CCCCCCCCCCCC1=N/C(=C\c2[nH]c(-c3ccc[nH]3)cc2OC)C=C1 [UNDECYLPRODIGININE]	–	–	0.0077 µM	–	–	–	–
CCCCCCCCc1cc(CCCCCCCC)c(/C=C2\N=C(c3ccc[nH]3)C=C2OC)[nH]1	0.129 µM	31.2 µM	0.092 µM	–	–	–	–
COC1=CC(c2ccc[nH]2)=N/C1=C\c1[nH]c(Cc2cccc(F)c2)cc1Cc1cccc(F)c1	0.0067 µM	< 0.125 µM	0.0051 µM	–	–	–	–
